Test results reported in ChEMBL document CHEMBL3785072, “2,6-Di(arylamino)-3-fluoropyridine Derivatives as HIV Non-Nucleoside Reverse Transcriptase Inhibitors” (J Med Chem, 2016).

Columns and labels:
[1] = Selectivity index, ratio of CC50 for human TZM-bl cells to EC50 for R5-tropic HIV1 subtype B BaL infected in human TZM-bl cells; format: toxicity, cell-based; details: for selectivity ratio: TZM-bl cells, read-out: Selectivity Index
[2] = tested on: Human immunodeficiency virus 1; experiment: Antiviral activity against R5-tropic HIV1 subtype B BaL infected in human TZM-bl cells assessed as viral inhibition pre-incubated for 30 mins prior to infection measured after 48 hrs by luciferase assay; format: functional, organism-based
Method in brief: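 TZM-bl cells (10^4/well at 10^5 cells/mL, medium with 30 µg/mL DEAE dextran) pre-incubated with serial compound dilutions 30 min at 37 °C, 5% CO2. Then infected with 200 TCID50 HIV-1 BaL and incubated 48 h. Luciferase read-out expressed as % inhibition vs untreated controls. EC50 from non-linear regression. Triplicate wells, ≥3 independent experiments.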

[3] = tested on: Human immunodeficiency virus 1; experiment: Antiviral activity against nevirapine resistant R5-tropic HIV1 subtype C VI829 expressing reverse transcriptase Y181C mutant infected in human TZM-bl cells assessed as viral inhibition pre-incubated for 30 mins prior to infection measured after 48 hrs by luciferase assay; format: functional, organism-based; details: Human immunodeficiency virus 1, VI829, TZM-bl
Method in brief: (§1)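 TZM-bl cells (10^4 per well, at 10^5 cells/mL in medium with 30μg/mL DEAE dextran) pre-incubated with serial compound dilutions, then infected with 200 TCID50 of resistant HIV-1; luciferase read after 48 h. Inhibition expressed as % of untreated controls; EC50 by non-linear regression. Triplicate wells, at least three independent experiments.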

[4] = tested on: Human immunodeficiency virus 1; experiment: Antiviral activity against efavirenz resistant R5-tropic HIV1 subtype C VI829 expressing reverse transcriptase L100I-K103N mutant infected in human TZM-bl cells assessed as viral inhibition pre-incubated for 30 mins prior to infection measured after 48 hrs by luciferase assay; format: functional, organism-based; details: Human immunodeficiency virus 1, VI829, TZM-bl; method in brief: as §1
[5] = tested on: Human immunodeficiency virus 1; experiment: Antiviral activity against HIV1 NL4.3 expressing reverse transcriptase K103N mutant infected in human TZM-bl cells assessed as viral inhibition pre-incubated for 30 mins prior to infection measured after 48 hrs by luciferase assay; format: functional, organism-based; details: Human immunodeficiency virus 1, NL4.3, TZM-bl; method in brief: as §1
[6] = tested on: Human immunodeficiency virus 1; experiment: Antiviral activity against HIV1 NL4.3 expressing reverse transcriptase K103N-Y181C mutant infected in human TZM-bl cells assessed as viral inhibition pre-incubated for 30 mins prior to infection measured after 48 hrs by luciferase assay; format: functional, organism-based; details: Human immunodeficiency virus 1, NL4.3, TZM-bl; method in brief: as §1
[7] = Human immunodeficiency virus 1, BaL, TZM-bl

| EC50 [2, 7] [nM] | Compound | selectivity ratio [1] | EC50 [3] [nM] | EC50 [4] [nM] | EC50 [5] [nM] | EC50 [6] [nM] | Selectivity Index ([1]; tzm-bl) | EC50 ([2]; tzm-bl) [nM] |
| --- | --- | --- | --- | --- | --- | --- | --- | --- |
| 8.8 | Cc1cc(C#N)cc(F)c1Nc1ccc(F)c(Nc2ccc(C#N)cc2)n1 | 4600 | – | – | – | – | – | – |
| 260 | Cc1ccc(Oc2ccc(F)c(Nc3ccc(C#N)cc3)n2)cc1 | 390 | – | – | – | – | – | – |
| 23 | COC(=O)c1ccc(Nc2nc(Nc3c(C)cc(/C=C/C#N)cc3C)ccc2F)cc1 | 2100 | – | – | – | – | – | – |
| 11 | Cc1cc(/C=C/C#N)ccc1Nc1ccc(F)c(Nc2ccc(C#N)cc2)n1 (mixture of isomers) | 24000 | – | – | – | – | – | – |
| 53 | COC(=O)/C=C/c1cc(C)c(Nc2ccc(F)c(Nc3ccc(Cl)cc3)n2)c(C)c1 | 950 | – | – | – | – | – | – |
| 30 | Cc1cc(C)c(Nc2cccc(Nc3ccc(C#N)cc3)n2)c(C)c1 | 1400 | – | – | – | – | – | – |
| 51 | Cc1cc(C#N)cc(C)c1Nc1ccc(F)c(Nc2ccc(F)cc2)n1 | 830 | – | – | – | – | – | – |
| 84 | COC(=O)/C=C/c1cc(C)c(Nc2ccc(F)c(Nc3ccc(F)cc3)n2)c(C)c1 | 610 | – | – | – | – | – | – |
| 6.2 | Cc1cc(/C=C/C#N)cc(C)c1Nc1ccc(F)c(Nc2ccc(F)cc2)n1 (mixture of isomers) | 8100 | – | – | – | – | – | – |
| 11 | Cc1cc(/C=C/C#N)cc(F)c1Nc1ccc(F)c(Nc2ccc(C#N)cc2)c1 (mixture of isomers) | 6100 | – | – | – | – | – | – |
| 63 | Cc1cc(/C=C/C#N)ccc1Nc1ccc(F)c(Nc2ccc(Cl)cc2)n1 | 380 | – | – | – | – | – | – |
| 58 | Cc1cc(/C=C/C#N)ccc1Nc1ccc(F)c(Nc2ccc(C#N)cc2)c1 (mixture of isomers) | 89 | – | – | – | – | – | – |
| 15 | Cc1cc(C#N)cc(C)c1Nc1ccc(F)c(Nc2ccc(Cl)cc2)n1 | 2000 | – | – | – | – | – | – |
| 400 | Cc1cc(/C=C/C#N)ccc1Nc1ccc(F)c(Nc2ccc(F)cc2)n1 | 210 | – | – | – | – | – | – |
| 4.6 | Cc1cc(/C=C/C#N)cc(C)c1Nc1ccc(F)c(Nc2ccc(/C=C/C#N)cc2)n1 | 19000 | – | – | – | – | – | – |
| 2.8 | Cc1cc(C#N)cc(C)c1Nc1ncc(F)c(Nc2ccc(C#N)cc2)n1 | > 36000 | – | – | – | – | – | – |

The remaining lines, values behind:

| Compound | EC50 [2, 7] [nM] | selectivity ratio [1] | EC50 [3] [nM] | EC50 [4] [nM] | EC50 [5] [nM] | EC50 [6] [nM] | Selectivity Index ([1]; tzm-bl) | EC50 ([2]; tzm-bl) [nM] |
| --- | --- | --- | --- | --- | --- | --- | --- | --- |
| Cc1cc(/C=C/C#N)cc(F)c1Nc1cccc(Nc2ccc(C#N)cc2)n1 (mixture of isomers) | 5.5 | 5500 | 255 | 1100 | – | – | – | – |
| Cc1cc(/C=C/C#N)cc(C)c1Nc1ccc(F)c(Nc2ccc(Cl)cc2)n1 (mixture of isomers) | 6.3 | 6600 | – | – | – | – | – | – |
| Cc1cc(/C=C/C#N)cc(F)c1Nc1ccc(F)c(Nc2ccc(C#N)cc2)n1 | 1 | > 100000 | 25 | 272 | 36 | > 1000 | – | – |
| Cc1cc(C#N)cc(C)c1Nc1ccc(F)c(Nc2ccc(C#N)cc2)n1 | 4.7 | 7100 | 91 | > 10000 | – | – | – | – |
| N#C/C=C/c1cc(F)c(Nc2ccc(F)c(Nc3ccc(C#N)cc3)n2)c(F)c1 (mixture of isomers) | 3.3 | 4600 | – | – | – | – | – | – |
| Cc1cc(C)c(Oc2ccc(F)c(Nc3ccc(C#N)cc3)n2)c(C)c1 | 8.6 | 6400 | – | – | – | – | – | – |
| Cc1cc(C#N)cc(C)c1Nc1cccc(Nc2ccc(C#N)cc2)n1 | 25 | 930 | 1500 | 6600 | – | – | – | – |
| Cc1cc(/C=C/C#N)cc(C)c1Nc1ccc(F)c(Nc2ccc(C#N)cc2)n1 | 1.5 | 62500 | 8.1 | 540 | 7.8 | 554 | 37500 | 1.6 |
| Cc1cc(/C=C/C#N)cc(C)c1Nc1ccc(F)c(Nc2ccc(C#N)cc2)c1 (mixture of isomers) | 4.5 | 7400 | – | – | – | – | – | – |
| Cc1cc(/C=C/C#N)cc(C)c1Nc1ncc(F)c(Nc2ccc(C#N)cc2)n1 (mixture of isomers) | 0.9 | > 42000 | – | – | – | – | – | – |
| COC(=O)/C=C/c1cc(C)c(Nc2ccc(F)c(Nc3ccc(C#N)cc3)n2)c(C)c1 | 4.4 | 13000 | – | – | – | – | – | – |
| Cc1cc(/C=C/C#N)cc(C)c1Nc1cccc(Nc2ccc(C#N)cc2)n1 (mixture of isomers) | 3.5 | 11000 | 91 | > 1000 | – | – | – | – |
| Cc1cc(C)c(Nc2ccc(F)c(Nc3ccc(C#N)cc3)n2)c(C)c1 | 8.3 | 2000 | 130 | > 10000 | – | – | – | – |
| Cc1cc(C)c(Nc2ccnc(Nc3ccc(C#N)cc3)n2)c(C)c1 [DAPIVIRINE] | 1.4 | 2000 | 11 | > 1000 | 2.8 | 92 | – | – |
| Cc1cc(/C=C/C#N)cc(C)c1Nc1ccnc(Nc2ccc(C#N)cc2)n1 [RILPIVIRINE] | 0.72 | 10700 | 2.5 | 3.6 | 0.7 | 3.1 | – | – |
| N#C/C=C/c1ccc(Nc2ccc(F)c(Nc3ccc(C#N)cc3)n2)cc1 (mixture of isomers) | 480 | 14 | – | – | – | – | – | – |
